# Compound activity from PubChem.
# In the library only some 4.6% were active in any assay of this set; here they are far more common.
# OX1R antag-1: OX1R (HCRTR1) antagonists, primary screen, fluorescence, CHO/OX1R cells, Fluo-8 calcium, orexin A; Orexin/Hypocretin receptor type 1 (Homo sapiens), O43613; Fluo-8 calcium fluorescence; inhibition, % at 5 µM; actives 0.43% (n = 330,000);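 active = inhibition above its plate's threshold, mean inhibition of all tested compounds on the plate plus 3 SD, cut at about 37% in these data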;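 also: 0% = orexin A challenge wells and 100% = SB-334867-A antagonist wells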
# Target sequence (O43613 whole entry, looked up): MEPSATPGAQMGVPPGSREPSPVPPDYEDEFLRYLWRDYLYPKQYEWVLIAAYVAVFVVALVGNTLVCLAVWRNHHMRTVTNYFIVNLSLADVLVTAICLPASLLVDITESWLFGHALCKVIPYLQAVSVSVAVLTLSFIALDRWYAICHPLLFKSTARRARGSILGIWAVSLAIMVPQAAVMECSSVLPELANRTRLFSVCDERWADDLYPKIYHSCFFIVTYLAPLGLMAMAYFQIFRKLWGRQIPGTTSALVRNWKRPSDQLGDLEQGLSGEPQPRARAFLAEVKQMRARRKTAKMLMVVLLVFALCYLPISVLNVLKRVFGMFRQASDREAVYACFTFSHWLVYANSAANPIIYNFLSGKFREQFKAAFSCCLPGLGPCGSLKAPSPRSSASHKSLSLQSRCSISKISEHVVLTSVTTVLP
# OX1R antag-2: antagonists of human orexin 1 receptor (OX1R) | Orexin/Hypocretin receptor type 1 (Homo sapiens), O43613 | AID 485270, 2010 | OX1R-expressing cells, FRET antagonist read-out | actives 1.8% (n = 330,000) | inhibition, % at 6.6 µM; in the data active = inhibition mostly above about 38%, no sharp cut-off; inactive = mostly below about 40%;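 also: 0% = agonist challenge alone and 100% = reference antagonist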
# TAAR1 agonist: human TAAR1 agonists, primary screen, Fluo-8 calcium fluorescence, CHO RD-HGA16 cells; activation, % at 3 µM; actives 0.99% (n = 360,000); Trace amine-associated receptor 1 (Homo sapiens), Q96RJ0; vehicle wells 0%, saturating PEA agonist 100%;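 active = activation above the mean activation of all test compounds in the run plus 3 SD, cut at about 38% in these data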
#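 Benchmarks: low control DMSO, high control PEA (EC100); System: CHO RD-HGA16 cells carrying human TAAR1 plus Gα16; Detection: Fluo-8 fluorescence, 5 s baseline then 140 s kinetic read; Schedule: 17-24 h plating, Fluo-8 75 min 37 °C, 30 min RT; Read-out basis: % activation from peak over basal fluorescence ratio, DMSO-to-PEA scaled.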
# TAAR1 antag: human TAAR1 antagonists, primary screen, Fluo-8 calcium fluorescence, CHO RD-HGA16 cells; antagonist; inhibition, % at 3 µM; Trace amine-associated receptor 1 (Homo sapiens), Q96RJ0; actives 1.5% (n = 360,000);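 active = inhibition above a per-plate cutoff, the mean inhibition of test compounds on that plate plus 3 SD, cut at about 49% in these data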;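 also: 0% = DMSO plus EC80 beta-PEA response and 100% = DMSO alone without agonist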
#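 Test system: CHO RD-HGA16 cells bearing hTAAR1 | Reagent: β-PEA, EC80 | Compound dosing: 3 µM, single point | Schedule: Dye loading 75 min at 37 °C, then 30 min room temperature | Signal: Calcium fluorescence with Fluo-8 | Evaluation: Percent inhibition of PEA-evoked calcium signal, max/basal emission ratio | Control set: DMSO-only wells and EC80 β-PEA-stimulated wells | Repeats: Singlicate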
# GPR7 antagonist: GPR7 receptor antagonists, primary screen, cell-based, fluorescence, single concentration | Neuropeptides B/W receptor type 1 (Homo sapiens), P48145 | GPR7-expressing cells, fluorescence antagonist assay | inhibition, % at 4.4 µM | actives 1.1% (n = 290,000) | AID 1861, 2009; in the data active = inhibition above about 16%, passing the limit was not always enough;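 also: cells stimulated with the agonist NPW; 0% = agonist with vehicle and 100% = vehicle without agonist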
# CHO parental Ca: ATP-evoked calcium signal inhibitors, parental CHO, primary screen, counter-screen for OX1R antagonist project, cell-based, fluorescence, Fluo-8 calcium dye | AID 463079, 2010 | parental CHO-K1, ATP-induced calcium, Fluo-8 fluorescence | actives 0.63% (n = 330,000) | inhibition, % at 5.6 µM;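 active = inhibition above that plate's mean sample inhibition plus 3 SD, cut at about 26% in these data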;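 also: 0% = ATP-challenged DMSO wells and 100% = DMSO wells without ATP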
#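 Test system: parental CHO cells; detection: calcium-sensitive Fluo-8 fluorescence; evaluation: percent inhibition of calcium signal; also added: ATP as calcium-mobilizing challenge; repeats: one well per compound; control set: ATP-challenged DMSO wells low, unchallenged DMSO wells high; compound: single nominal dose of 5.6 µM per compound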
# TAAR1 ag confirm: human TAAR1 agonists, retest of hits, confirmation, Fluo-8 calcium fluorescence, CHO RD-HGA16 cells. shares compounds with TAAR1 agonist. scaled: DMSO 0%, maximal phenethylamine 100%. activation, % at 3 µM. actives 82% (n = 2,400). AID 651783, 2012;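 active = activation above a cutoff set at the run's mean compound activation plus 3 SD, cut at about 39% in these data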
# Ga16 ag counter: nonselective calcium mobilization agonists, CHO-Ga16 cells, counter-screen for hTAAR1 agonist project, cell-based, fluorescence, CHO-Ga16 parental line; Fluo-8 calcium fluorescence; normalized to maximal ATP response, DMSO zero; actives 50% (n = 2,400); activation, % at 3 µM; shares compounds with TAAR1 agonist;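 active = activation above the run cutoff, the mean activation over all tested wells plus 3 SD, cut at about 12% in these data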;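 also: 0% = DMSO wells and 100% = maximal ATP response on the peak over basal ratio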
# TAAR1 desensitize: TAAR1 desensitization by agonist hits, confirmation, counter-screen for TAAR1 agonist project, cell-based, fluorescence, tachyphylaxis; shares compounds with TAAR1 agonist; CHO RD-HGA16 hTAAR1, Fluo-8 calcium, beta-PEA response inhibition; inhibition, % at 3 µM; actives 46% (n = 2,400); AID 651951, 2012;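 active = inhibition above the run cutoff, the mean inhibition of all test compounds plus 3 SD, cut at about 49% in these data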;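 also: beta-PEA stimulus applied at its EC80; loss of beta-PEA calcium signal after compound pretreatment read as receptor desensitization; 0% = DMSO with beta-PEA at EC80 and 100% = DMSO alone without agonist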
# Ga16 nonsel ant: inhibition of ATP-evoked calcium response in CHO-Ga16 cells, counter-screen for TAAR1 agonist project, cell-based, fluorescence; inhibition, % at 3 µM; shares compounds with TAAR1 agonist; actives 39% (n = 2,400); AID 651952, 2012; CHO-Ga16 ATP-induced calcium, Fluo-8 fluorescence;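 active = inhibition above the plate's mean compound inhibition plus 3 SD, computed per plate, cut at about 22% in these data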;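 also: 0% = EC80 ATP with DMSO and 100% = DMSO wells without ATP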
# Active calls of the source: *; . = not tested or not shown.
SMILES,OX1R antag-1,OX1R antag-2,TAAR1 agonist,TAAR1 antag,GPR7 antagonist,CHO parental Ca,TAAR1 ag confirm,Ga16 ag counter,TAAR1 desensitize,Ga16 nonsel ant
O=C(NC(=S)N1CCOCC1)c1cn(-c2ccccc2)nc1-c1ccccc1,-6,9,4,1,.,-18,.,.,.,.
COc1cccc(C2=Nn3c(nnc3-c3ccccc3O)SC2)c1,-16,15,0,5,14,-11,.,.,.,.
Nc1[nH]c(C(=O)c2ccccc2)c(-c2cccc3ccccc23)c1C(=O)c1ccc(Br)cc1,.,.,3,-50,.,.,.,.,.,.
O=[N+]([O-])c1ccc2nonc2c1Nc1ccccc1,-5,27*,78*,24,-20,-7,5,1,-6,1
CC1(C(=O)NS(=O)(=O)C2CC2)CCCN(C(=O)Cc2ccc3ccccc3c2)C1 (configuration not stated),.,.,1,-13,.,.,.,.,.,.
CCOc1cccc(-c2c(C(=O)N/N=C/c3ccc(Br)cc3)nnn2-c2nonc2N)c1,-17,1,102*,37,-2,-11,97*,82*,58*,48*
Cc1ccc(/C(C#N)=C\c2ccc(N3CCOCC3)o2)cc1,-22,8,14,24,5,-11,.,.,.,.
Cn1c(CNC(=O)C2CCCCC2)cc2cc(Cl)ccc21,-17,18,65*,70*,1,0,14,8,9,8
CCOC(=O)[C@H]1[C@H]2COc3ccc(Br)cc3[C@@H]2N2C(=O)c3cc(OC)c(OC)cc3NC(=O)[C@@]12C,-11,25,76*,27,.,-6,101*,44*,28,7
COc1ccccc1N1CCN(C(=O)c2ccc(CS(=O)(=O)c3ccccc3OC)o2)CC1,-15,9,59*,38,-8,-9,59*,21*,55*,34*
CC(CCc1ccccc1)NC(=O)C(=O)NCCc1ccccc1 (configuration not stated),-14,23,49*,8,3,-13,88*,21*,36,17
OC(CNC1CCCc2ccccc21)COc1ccc2ccccc2c1 (configuration not stated),-9,6,69*,15,6,1,100*,28*,70*,31*
NC(Cc1ccc(F)cc1)c1csc(Nc2ccc(C(F)(F)F)cn2)n1 (configuration not stated),.,.,74*,45,.,.,49*,27*,38,35*
O=C(COC(=O)c1cccs1)c1ccc2c(c1)OCCO2,16,10,9,5,-4,1,.,.,.,.
OC(Cc1ccccc1)c1ncc(-c2ccc(Cl)cc2)[nH]1 (configuration not stated),.,.,4,-4,.,.,.,.,.,.
N#CCc1ccc(NS(=O)(=O)c2ccc(C3CCCCC3)cc2)cc1,13,17,51*,51*,-4,68*,51*,24*,42,34*
CC(C)NC(=O)C1C(c2ccc(C(F)(F)F)cc2)=Nc2ccccc2N1C(=O)c1cccc2ccccc12 (configuration not stated),.,.,-2,-13,.,.,.,.,.,.
Cc1cccc(NS(=O)(=O)c2ccc(C3CCCCC3)cc2)c1,51*,0,59*,55*,-10,48*,38*,8,48,37*
Cc1cc(C)nc(OC(C(=O)O)C(OCCc2ccccc2)(c2ccccc2)c2ccccc2)n1 (configuration not stated),-21,0,99*,18,-9,-28,126*,85*,20,3
COc1ccc(OC(=O)N(C)C[C@@H]2OCc3cn(nn3)CCCC(=O)N([C@@H](C)CO)C[C@H]2C)cc1,.,.,2,-3,.,.,.,.,.,.
COc1cc(/C=C/C(=O)OCC(=O)Nc2ccc([N+](=O)[O-])cc2)ccc1O,21,6,72*,46,14,30,77*,43*,58*,39*
Cc1cc(C)c(NC(=O)CSc2cccc[n+]2[O-])c(C)c1,-8,5,1,-1,.,-7,.,.,.,.
CCCC#Cc1ccc2c(c1)O[C@H](CN(C)C(=O)CC1CC1)[C@H](C)CN([C@@H](C)CO)S2(=O)=O,.,.,6,-31,.,.,.,.,.,.
CC(C)c1ccc(N2C(=O)[C@@H]3Cc4ccccc4CN3C2=O)cc1,-3,13,84*,82*,9,45*,77*,46*,64*,47*
O=C(NCCc1ccccc1)C1CC(=O)N(CCc2ccccc2)C1 (configuration not stated),-17,8,44*,-6,-9,-13,68*,0,30,8
CCCN(C(=O)COC(=O)CCOc1ccc(C)cc1)c1c(N)n(Cc2ccccc2)c(=O)[nH]c1=O,-6,9,0,-12,.,-1,.,.,.,.
COc1cccc(CNC(=O)[C@H]2CCCN2C(=O)[C@H]2CCCN2C(=O)c2cccc(F)c2)c1,.,.,0,-13,.,.,.,.,.,.
N=C(N)SCc1ccc(Cl)cc1Cl,7,3,58*,32,4,-4,87*,19*,60*,15
COC(=O)c1cn(CCOc2ccc(C)cc2)c2ccccc12,-25,8,5,1,-8,-19,.,.,.,.
